NR2E3 ag-1 = NR2E3 agonists in two-hybrid cells, primary screen, cell-based, luminescence, CHO-S, Gal4-NCOR/VP16-NR2E3; Photoreceptor-specific nuclear receptor (Homo sapiens), Q9Y5X4; luciferase; inhibition of corepressor binding, % at 3.98 µM; actives 0.35% (n = 360,000); AID 602229, 2012;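 active means inhibition above the mean of all tested compounds plus 3 SD, cut at about 70% in these data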;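 further: 0% = DMSO with NR2E3 transfected cells and 100% = cells lacking NR2E3 construct; higher means lower luciferase signal from less NR2E3 corepressor binding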
Target sequence (Q9Y5X4 whole entry, looked up, the tested form may be a part): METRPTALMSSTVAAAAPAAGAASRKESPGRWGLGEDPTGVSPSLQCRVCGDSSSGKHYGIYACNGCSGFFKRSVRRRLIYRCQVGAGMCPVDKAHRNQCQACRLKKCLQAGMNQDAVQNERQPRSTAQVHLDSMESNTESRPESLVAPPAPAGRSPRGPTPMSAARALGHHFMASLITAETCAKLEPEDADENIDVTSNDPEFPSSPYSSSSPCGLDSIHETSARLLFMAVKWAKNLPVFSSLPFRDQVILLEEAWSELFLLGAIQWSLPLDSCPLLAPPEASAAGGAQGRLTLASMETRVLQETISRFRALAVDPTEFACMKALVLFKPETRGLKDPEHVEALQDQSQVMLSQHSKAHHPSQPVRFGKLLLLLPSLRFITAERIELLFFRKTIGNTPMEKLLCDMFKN
PG9 Ab binder = binders of HIV-1 gp120 antibody PG9, primary screen, biochemical, TR-FRET | HIV-1 gp120 / PG9 antibody interaction | TR-FRET gp120-PG9 antibody binding | inhibition, % at 6.7 µM | actives 0.43% (n = 360,000) | AID 624416, 2012; in the data active means inhibition above about 8.5%
rCAG binder = binders of r(CAG) RNA repeats, primary screen, biochemical, fluorescence; r(CAG) RNA repeat, TO-PRO-1 dye displacement fluorescence; inhibition, % at 3 µM; actives 1.3% (n = 370,000);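 active means inhibition above the plate cutoff, the mean of all test compounds on that plate plus 3 SD, cut at about 35% in these data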;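 further: 0% = DMSO alone and 100% = 100 µM mitoxantrone as full dye displacement; higher means more dye released from RNA so lower well fluorescence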
NR2E3 ag-2 = inhibitors of NR2E3-RetCOR corepressor binding, primary screen, NR2E3 agonist project, biochemical, TR-FRET, GST-NR2E3, biotin-RetCOR. actives 0.12% (n = 320,000). Photoreceptor-specific nuclear receptor (Homo sapiens), Q9Y5X4. 1536-well. inhibition of corepressor binding, % at 4.78 µM. AID 2300, 2010;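 active means percent inhibition above the cutoff of mean plus 3 SD of all tested compounds, set per screening campaign, cut at about 20% in these data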;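 further: 0% = DMSO wells and 100% = biotin wells as full block of FRET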
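Format: 1536-well format; test system: GST-NR2E3 and biotin-RetCOR proteins; read-out basis: percent inhibition of TR-FRET ratio; timing: 5 h incubation at 4 °C; detection: time-resolved FRET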
Rev-erbA mod = modulators of Rev-erb alpha DNA binding, primary screen, biochemical, FITC-DNA, fluorescence polarization, uHTS | Nuclear receptor subfamily 1 group D member 1 (Homo sapiens), P20393 | Rev-erbα–FITC-DNA binding, 90 min | activity, % at 10 µM | actives 0.79% (n = 370,000);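 active means activity above about 14%, limit read from the data; passing the limit was not always enough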;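 further: 0% = DMSO wells with 35 nM protein and 100% = DMSO wells with 750 nM protein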
rCAG bind conf = small molecules binding CAG repeat RNA – biochemical, fluorescence, confirmation; inhibition, % at 3 µM; actives 70% (n = 4,300); shares compounds with rCAG binder; AID 652065, 2013; r(CAG) RNA repeat, TO-PRO-1 dye displacement fluorescence;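 active means inhibition above a per-plate cutoff, the mean inhibition of sample wells plus 3 SD, cut at about 35% in these data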;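 further: loss of TO-PRO-1 fluorescence as compound displaces dye from 1x1 AA loop RNA; 0% = DMSO only wells and 100% = 100 µM mitoxantrone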
DNA CAG counter = displacement of TO-PRO-1 from CAG DNA duplex, counter-screen for rCAG RNA repeat binder project, biochemical, fluorescence, TO-PRO-1 dye, d(CAG) DNA oligo | shares compounds with rCAG binder | d(CAG) DNA oligo TO-PRO-1 dye displacement | inhibition, % at 3 µM | actives 94% (n = 4,300) | AID 652068, 2013;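 active means inhibition above its plate's cutoff, the mean test-well inhibition plus 3 SD, cut at about 4.8% in these data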;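 further: 0% = DNA dye mix with DMSO and 100% = 100 µM mitoxantrone; hits displace the dye from DNA and so lower well fluorescence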
An asterisk follows results filed as active; . = not tested or not shown. Only some compounds are listed: those with a hit (about 2.6% of all), similar ones and a draw of the others.

SMILES	NR2E3 ag-1	PG9 Ab binder	rCAG binder	NR2E3 ag-2	Rev-erbA mod	rCAG bind conf	DNA CAG counter
Cc1[nH]n(-c2ncc(-c3ccccc3)s2)c(=O)c1C(c1ccc(Br)cc1)C(C#N)C#N (stereo not given)	17	-3	57*	-2	-7	80*	50*
O=c1cc(SCc2ccc(Cl)cc2Cl)nc[nH]1	-28	-2	2	.	9	.	.
O=C(Nc1nncs1)c1cc(-c2ccco2)nc2ccccc12	-10	-2	48*	.	1	16	7.1*
CCc1nnc(NS(=O)(=O)c2ccc(NC(=O)c3cc(Cl)ccc3Cl)cc2)s1	-3	-2	54*	-3	0	36*	11*
Cc1nn(-c2ccccc2)c(Cl)c1/C=N/NS(=O)(=O)c1ccc(Br)cc1	16	0	48*	-1	2	42*	11*
O=C(O)c1cc(S(=O)(=O)Nc2ccc(OCc3ccccc3)cc2)ccc1Br	-51	0	45*	4	5	28	7.5*
COC(=O)C1=C(C)N(C)C(=NCc2cc(OC)c(OC)c(OC)c2)NC1c1cccc(F)c1 (stereo not given)	.	0	6	.	-4	.	.
C[C@@H]1CN([C@@H](C)CO)C(=O)CCCn2nncc2CO[C@H]1CN(C)S(=O)(=O)c1ccccc1C#N	-9	-2	4	.	2	.	.
O=C(NNc1nc2c(F)cccc2s1)c1cc(=O)c2ccccc2o1	-127	-2	58*	-1	-6	68*	24*
C/C(NCCc1ccccc1)=C1/CCOC1=O	7	-4	1	.	0	.	.
COc1ccc(-c2nn(-c3ccccc3)cc2/C=N/Nc2cccc(C(=O)O)c2)cc1	-41	0	37*	.	1	48*	20*
Cc1noc(NS(=O)(=O)c2ccc(NC(=O)C34CC5CC(C3)CC(n3cnc(Br)n3)(C5)C4)cc2)c1C	11	0	41*	-1	11	29	7.6*
Cc1ccc(S(=O)(=O)c2cc(Nc3ccccc3)ccc2O)cc1	12	-3	15	-1	-3	.	.
O=C(O)/C(=C\c1ccc2ccccc2c1)c1cccc2ccccc12	22	-1	58*	-1	-5	52*	17*
COc1ccc(C)cc1-n1nnnc1SCC(=O)NC1CC1	28	1	2	3	2	.	.
COc1ccc(O)c(C(=O)c2cc(SCC(=O)O)c3nc4sc5c(c4c(=O)n3c2)CCCC5)c1	-16	-2	42*	0	-3	89*	63*
O=C1/C(=C\c2ccc(O)c(O)c2)C(c2ccccc2)=NN1c1ccccc1	-18	2	74*	.	3	81*	44*
COc1cc(/C=C2/CCC/C(=C\c3cc(O)c(OC)c(Cl)c3)C2=O)cc(Cl)c1O	-1	0	38*	4	-1	30	10*
C/C(=N\NC(=O)c1ccc(Cl)cc1)c1ccccn1	-30	-2	0	-2	0	.	.
O=C(Nc1cccc(-c2nc3ccccc3c(=O)o2)c1)c1ccccc1	-52	-2	36*	4	2	7	2
CCc1ccc(S(=O)(=O)Nc2ccc(-c3nc4cccnc4s3)cc2)s1	-62	1	57*	4	14	58*	22*
CC1=CC(=O)C(C(C)=Nc2ccccc2[N+](=O)[O-])C(=O)O1 (stereo not given)	-18	0	1	.	0	.	.
O=[N+]([O-])c1c(Nc2ccccc2O)cc(Cl)c2nonc12	14	-1	41*	.	12	20	9.7*
C[C@H](CO)N1C[C@H](C)[C@H](CN(C)S(=O)(=O)c2cccc(F)c2)Oc2cc(Br)ccc2S1(=O)=O	-1	-2	3	.	7	.	.
C#CCNC(=O)C[C@@H]1C(=O)N2CCCC3=C2[C@@]1(C(=O)OCC)CCC3	.	.	35*	.	-1	0	-1
SMILES	NR2E3 ag-1	PG9 Ab binder	rCAG binder	NR2E3 ag-2	Rev-erbA mod	rCAG bind conf	DNA CAG counter
Cc1cccc2c1c1ccc3c(c1n2C)C(=O)C=CC3=O	-36	-2	39*	.	4	20	13*
Cc1ccc(N2C(=O)C3Sc4[nH]c(=O)sc4C(c4ccccc4)C3C2=O)cc1 (stereo not given)	-9	0	13	0	-6	.	.
O=C(N/N=C/c1ccc(O)c(Br)c1)c1cc2c(ccc3ccccc32)o1	-5	-3	-4	.	-2	.	.
Cc1cc(C)c(S(=O)(=O)/N=C2\C=C(NS(=O)(=O)c3ccccc3)C(=O)c3ccccc32)c(C)c1	-18	0	45*	1	0	85*	57*
CCCc1cc(=O)n(-c2nc3ccccc3s2)[nH]1	-21	-2	17	-3	2	.	.
Cc1ccc(CNC(=O)c2ccccc2NS(C)(=O)=O)cc1	-13	0	1	2	-1	.	.
Cc1ccc(S(=O)(=O)N2[C@@H](c3ccccc3)C(C(=O)O)=CC[C@H]2c2ccc3c(c2)OCO3)cc1	12	1	54*	-2	-7	43*	11*
CS(=O)(=O)c1ccc(-c2sc3ccccc3c2C(=O)N2CCN(c3ccc(F)cc3)CC2)cc1	-59	-6	0	.	-8	.	.
COc1cccc(/C=C2\SC(=S)N(CCC(=O)Nc3ccc(O)cc3)C2=O)c1	-17	0	14	0	-3	.	.
COc1cccc(CN2C(=O)C(C)Oc3ccccc32)c1 (stereo not given)	-55	-1	-7	1	0	.	.
CCCn1c(N)c(N2CCCCC2)c(=O)n(CC(=O)Nc2ccc(OC(F)(F)F)cc2)c1=O	-8	2	37*	0	3	2	0
O=C(CSc1nc2ccc(Cl)cc2[nH]1)c1c[nH]c2ccccc12	-25	-2	19	1	1	.	.

Assay outcomes as filed in PubChem BioAssay.
